Source: ChEMBL document CHEMBL3526056, “Characterization of in vitro glucuronidation clearance of a range of drugs in human kidney microsomes: comparison with liver and intestinal glucuronidation and impact of albumin” (Drug Metab Dispos, 2012)
Values belong to the molecule of their own block, whether it stands above or below them.

Key:
[1] = Unbound intrinsic glucuronidation clearance in human kidney microsomes at 1 uM after 30 to 60 mins by LC-MS/MS analysis in presence of UDP-glucuronosyltransferase; format: ADME, microsome
Outline: (§1)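 Alamethicin-activated pooled microsomes (HLM 150 donors; HKM 8; HIM 18). Drug at 1 μM final, preincubated 5 min at 37°C in 0.1 M phosphate pH 7.1 with 3.45 mM MgCl2, 1.15 mM EDTA, 115 μM saccharic acid lactone. Started with […] cofactor (5 mM final), 30–60 min. Cofactor-free controls. Parent depletion by LC-MS/MS, single-exponential k. Corrected by HLM-dialysis fu,inc. Duplicates; n=3 (HIM n=1).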

[2] = Fraction unbound in human liver microsomes at 1 uM after 30 to 60 mins by LC-MS/MS analysis; format: ADME
Liver microsome [3] = assay: Unbound intrinsic glucuronidation clearance in human liver microsomes at 1 uM after 30 to 60 mins by LC-MS/MS analysis in presence of UDP-glucuronosyltransferase and 2% bovine serum albumin; format: ADME
Outline: (§2)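 Pooled alamethicin-activated human liver, kidney or intestinal microsomes. […] Duplicate incubations of 30–60 min, with no-cofactor controls. Parent depletion read by LC-MS/MS. k from a single-exponential fit, corrected by fu,inc.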

[4] = target: UDP-glucuronosyltransferase 1A1 (Homo sapiens) (UniProt P22309); assay: Drug metabolism in human intestinal microsomes assessed as UGT1A1-mediated unbound intrinsic glucuronidation clearance at 1 uM after 30 to 60 mins by LC-MS/MS analysis in presence of 2% bovine serum albumin
Liver microsome [5] = assay: Unbound intrinsic glucuronidation clearance in human liver microsomes at 1 uM after 30 to 60 mins by LC-MS/MS analysis in presence of UDP-glucuronosyltransferase; format: ADME; outline: as §1
[6] = target: T1, UDP-glucuronosyltransferase 1A1 (Homo sapiens, UniProt P22309); assay: Ratio of UGT1A1-mediated unbound intrinsic glucuronidation clearance in human intestinal microsomes to UGT1A1-mediated unbound intrinsic glucuronidation clearance in human liver microsomes at 1 uM in presence of 2% bovine serum albumin; format: ADME
T1 sequence (P22309 whole entry): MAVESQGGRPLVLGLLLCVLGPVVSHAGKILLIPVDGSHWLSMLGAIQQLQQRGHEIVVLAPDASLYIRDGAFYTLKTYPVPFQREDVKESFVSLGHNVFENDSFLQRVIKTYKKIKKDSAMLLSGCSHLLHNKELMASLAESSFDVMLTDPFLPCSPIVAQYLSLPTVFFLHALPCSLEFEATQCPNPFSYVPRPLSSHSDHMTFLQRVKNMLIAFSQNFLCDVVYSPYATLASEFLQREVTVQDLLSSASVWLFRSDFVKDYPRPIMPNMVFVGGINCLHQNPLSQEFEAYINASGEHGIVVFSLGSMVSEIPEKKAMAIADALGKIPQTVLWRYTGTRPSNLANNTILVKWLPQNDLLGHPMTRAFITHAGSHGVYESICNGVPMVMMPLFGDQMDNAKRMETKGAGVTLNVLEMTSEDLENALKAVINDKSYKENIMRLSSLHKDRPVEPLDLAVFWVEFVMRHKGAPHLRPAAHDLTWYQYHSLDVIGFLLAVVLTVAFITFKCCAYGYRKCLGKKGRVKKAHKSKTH

[7] = Fraction unbound in human intestinal microsomes at 1 uM after 30 to 60 mins by LC-MS/MS analysis; format: ADME, Intestine, Microsome
[8] = target: T1, UDP-glucuronosyltransferase 1A1; assay: Drug metabolism in human intestinal microsomes assessed as UGT1A1-mediated unbound intrinsic glucuronidation clearance at 1 uM after 30 to 60 mins by LC-MS/MS analysis; format: ADME, Intestine
[9] = target: T1, UDP-glucuronosyltransferase 1A1; assay: Ratio of UGT1A1-mediated unbound intrinsic glucuronidation clearance in human kidney microsomes to UGT1A1-mediated unbound intrinsic glucuronidation clearance in human intestinal microsomes at 1 uM; format: ADME
[10] = Fraction unbound in human liver microsomes at 1 uM […] by LC-MS/MS analysis in presence of 2% bovine serum albumin; format: ADME
Liver microsome [11] = assay: Ratio of unbound intrinsic glucuronidation clearance in human liver microsomes in presence of 2% bovine serum albumin to unbound intrinsic glucuronidation clearance in human liver microsomes in absence of bovine serum albumin; format: ADME
Outline: (§3)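 Ratios of mean scaled unbound CLint,UGT (per g tissue) between tissues, or between with and without BSA. Microsomal depletion assays at 1 μM, or 5 μM for propofol, in pH 7.1 phosphate at 37°C, read by LC-MS/MS. Kidney and liver n = 3, intestine n = 1, each in duplicate.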

[12] = target: T1, UDP-glucuronosyltransferase 1A1; assay: Drug metabolism in human kidney microsomes assessed as UGT1A1-mediated unbound intrinsic glucuronidation clearance at 1 uM after 30 to 60 mins by LC-MS/MS analysis in presence of 2% bovine serum albumin; format: ADME
[13] = Ratio of unbound intrinsic glucuronidation clearance in human kidney microsomes in presence of 2% bovine serum albumin to unbound intrinsic glucuronidation clearance in human kidney microsomes in absence of bovine serum albumin; format: ADME, microsome; outline: as §3
[14] = target: T1, UDP-glucuronosyltransferase 1A1; assay: Drug metabolism in human liver microsomes assessed as UGT1A1-mediated unbound intrinsic glucuronidation clearance at 1 uM after 30 to 60 mins by LC-MS/MS analysis in presence of 2% bovine serum albumin; format: ADME
[15] = target: T1, UDP-glucuronosyltransferase 1A1; assay: Drug metabolism in human intestinal microsomes assessed as UGT1A1-mediated unbound intrinsic glucuronidation clearance at 1 uM after 30 to 60 mins by LC-MS/MS analysis in presence of 2% bovine serum albumin; format: ADME, Intestine
[16] = target: T1, UDP-glucuronosyltransferase 1A1; assay: Ratio of UGT1A1-mediated unbound intrinsic glucuronidation clearance in human kidney microsomes to UGT1A1-mediated unbound intrinsic glucuronidation clearance in human liver microsomes at 1 uM; format: ADME
[17] = target: T1, UDP-glucuronosyltransferase 1A1; assay: Ratio of UGT1A1-mediated unbound intrinsic glucuronidation clearance in human kidney microsomes to UGT1A1-mediated unbound intrinsic glucuronidation clearance in human intestinal microsomes at 1 uM in presence of 2% bovine serum albumin; format: ADME
[18] = target: T1, UDP-glucuronosyltransferase 1A1; assay: Drug metabolism in human kidney microsomes assessed as UGT1A1-mediated unbound intrinsic glucuronidation clearance at 1 uM after 30 to 60 mins by LC-MS/MS analysis; format: ADME
[19] = Unbound intrinsic glucuronidation clearance in human intestinal microsomes at 1 uM after 30 to 60 mins by LC-MS/MS analysis in presence of UDP-glucuronosyltransferase; format: ADME, Intestine, Microsome; outline: as §1
[20] = Unbound intrinsic glucuronidation clearance in human intestinal microsomes at 1 uM after 30 to 60 mins by LC-MS/MS analysis in presence of UDP-glucuronosyltransferase and 2% bovine serum albumin; format: ADME, Intestine, Microsome; outline: as §2
[21] = target: T1, UDP-glucuronosyltransferase 1A1; assay: Ratio of UGT1A1-mediated unbound intrinsic glucuronidation clearance in human intestinal microsomes to UGT1A1-mediated unbound intrinsic glucuronidation clearance in human liver microsomes at 1 uM; format: ADME
[22] = target: T1, UDP-glucuronosyltransferase 1A1; assay: Drug metabolism in human liver microsomes assessed as UGT1A1-mediated unbound intrinsic glucuronidation clearance at 1 uM after 30 to 60 mins by LC-MS/MS analysis; format: ADME
[23] = Unbound intrinsic glucuronidation clearance in human kidney microsomes at 1 uM after 30 to 60 mins by LC-MS/MS analysis in presence of UDP-glucuronosyltransferase and 2% bovine serum albumin; format: ADME, microsome; outline: as §2
[24] = Fraction unbound in human kidney microsomes at 1 uM after 30 to 60 mins by LC-MS/MS analysis; format: ADME
[25] = target: T1, UDP-glucuronosyltransferase 1A1; assay: Ratio of UGT1A1-mediated unbound intrinsic glucuronidation clearance in human kidney microsomes to UGT1A1-mediated unbound intrinsic glucuronidation clearance in human liver microsomes at 1 uM in presence of 2% bovine serum albumin; format: ADME
[26] = Drug metabolism in human liver microsomes assessed as UGT1A9/2B7-mediated unbound intrinsic glucuronidation clearance at 1 uM after 30 to 60 mins by LC-MS/MS analysis in presence of 1% bovine serum albumin; format: ADME
[27] = Drug metabolism in human intestinal microsomes assessed as UGT1A9/2B7-mediated unbound intrinsic glucuronidation clearance at 1 uM after 30 to 60 mins by LC-MS/MS analysis in presence of 1% bovine serum albumin; format: ADME, Intestine
[28] = Drug metabolism in human liver microsomes assessed as UGT1A9/2B7-mediated unbound intrinsic glucuronidation clearance at 1 uM after 30 to 60 mins by LC-MS/MS analysis; format: ADME
Liver microsome [29] = assay: Fraction metabolized glucuronidation in human liver microsomes in presence of UDP-glucuronosyltransferase and bovine serum albumin; format: ADME
[30] = Renal clearance in human; format: ADME, organism-based, Kidney; settings: in vivo
Liver microsome [31] = assay: Fraction unbound in human liver microsomes at 1 uM after 30 to 60 mins by LC-MS/MS analysis in presence of 1% bovine serum albumin; format: ADME; settings: microsomes, 1 µM
Liver microsome [32] = assay: Fraction metabolized glucuronidation in human liver microsomes in presence of UDP-glucuronosyltransferase; format: ADME
[33] = Unbound intrinsic glucuronidation clearance in human intestinal microsomes at 1 uM after 30 to 60 mins by LC-MS/MS analysis in presence of UDP-glucuronosyltransferase and 1% bovine serum albumin; format: ADME, Intestine, Microsome
[34] = Drug metabolism in human kidney microsomes assessed as UGT1A9/2B7-mediated unbound intrinsic glucuronidation clearance at 1 uM after 30 to 60 mins by LC-MS/MS analysis in presence of 1% bovine serum albumin; format: ADME
Liver microsome [35] = assay: Unbound intrinsic glucuronidation clearance in human liver microsomes at 1 uM after 30 to 60 mins by LC-MS/MS analysis in presence of UDP-glucuronosyltransferase and 1% bovine serum albumin; format: ADME
[36] = Drug metabolism in human kidney microsomes assessed as UGT1A9/2B7-mediated unbound intrinsic glucuronidation clearance at 1 uM after 30 to 60 mins by LC-MS/MS analysis; format: ADME
[37] = Drug metabolism in human intestinal microsomes assessed as UGT1A9/2B7-mediated unbound intrinsic glucuronidation clearance at 1 uM after 30 to 60 mins by LC-MS/MS analysis; format: ADME, Intestine
[38] = Clearance in iv dosed human; format: ADME, organism-based; settings: in vivo
[39] = Unbound intrinsic glucuronidation clearance in human kidney microsomes at 1 uM after 30 to 60 mins by LC-MS/MS analysis in presence of UDP-glucuronosyltransferase and 1% bovine serum albumin; format: ADME, microsome

CL free [1]: 295 µL/min/mg
fraction unbound at 1 µM [2]: 0.3
CL free (Liver microsome [3]): 5180 µL/min/mg
CL free [4]: 23.8 mL/min/g
CL free (Liver microsome [5]): 2930 µL/min/mg
Ratio [6]: 0.115
fraction unbound at 1 µM [7]: 0.18
CL free [8]: 8.61 mL/min/g
Ratio [9]: 0.439
fraction unbound at 1 µM [10]: 0.05
Ratio (Liver microsome [11]): 1.8
CL free [12]: 6.34 mL/min/g
Ratio [13]: 1.7
CL free [14]: 207 mL/min/g
CL free [15]: 23.8 mL/min/g
Ratio [16]: 0.032
Ratio [17]: 0.266
CL free [18]: 3.78 mL/min/g
CL free [19]: 418 µL/min/mg
CL free [20]: 1160 µL/min/mg
Ratio [21]: 0.073
CL free [22]: 117 mL/min/g
CL free [23]: 495 µL/min/mg
fraction unbound at 1 µM [24]: 0.18
Ratio [25]: 0.031
SMILES: O=C1[C@H](CC[C@H](O)c2ccc(F)cc2)[C@@H](c2ccc(O)cc2)N1c1ccc(F)cc1 [EZETIMIBE]

CL free [1]: 177 µL/min/mg
CL free [26]: 47.4 mL/min/g
fraction unbound at 1 µM [2]: 0.98
CL free [27]: 6.7 mL/min/g
CL free (Liver microsome [5]): 761 µL/min/mg
fraction unbound at 1 µM [7]: 0.98
CL free [28]: 30.5 mL/min/g
Drug metabolism (Liver microsome [29]): 0.65
CL renal [30]: 0.06 mL/min/kg
Fu (Liver microsome [31]): 0.02
Drug metabolism (Liver microsome [32]): 0.62
CL free [33]: 325 µL/min/mg
CL free [34]: 6.95 mL/min/g
CL free [19]: 74.9 µL/min/mg
CL free (Liver microsome [35]): 1190 µL/min/mg
fraction unbound at 1 µM [24]: 0.99
CL free [36]: 2.27 mL/min/g
CL free [37]: 1.54 mL/min/g
clearance [38]: 4.84 mL/min/kg
CL free [39]: 543 µL/min/mg
SMILES: O=C(O)Cc1ccccc1Nc1c(Cl)cccc1Cl [DICLOFENAC]
